Assay results of several laboratories.
Organism: Staphylococcus aureus

| Structure (SMILES) | assay | system | conditions | measurement | value |
| --- | --- | --- | --- | --- | --- |
| O=C(/C=C/C=C/c1ccccc1)c1ccccc1OCc1ccc(F)cc1 | microbial growth, well diffusion | MTCC96 | 1000 µg/mL, 18 h | inhibition zone | 7 mm |
| COc1cc2c(cc1OC)[C@@H]1Cc3ccc(OC)c(OC)c3CN1CC2 | microbial growth | – | 24 h | MIC50 | > 1600 µM |
| CC(=O)NC[C@H]1CN(c2ccc(N3CCOCC3)c(F)c2)C(=O)O1 | microbial growth | MSSA | clinical isolate | MIC90 | 2 µg/mL |
| O=C(/C=C/C=C/c1ccccc1)c1ccccc1OCc1cccc(Cl)c1 | microbial growth, well diffusion | MTCC96 | 1000 µg/mL, 18 h | inhibition zone | 7 mm |
| Nc1ccc(S(=O)(=O)Nc2ncccn2)cc1 | microbial growth, well diffusion | MRSA | 20 µg/mL | inhibition zone | 2 mm |
| COc1cc2c(cc1OC)-c1cc3ccc(OC)c(OC)c3c[n+]1CC2 | microbial growth | – | 24 h | MIC50 | 205 µM |
| CC[C@H]1OC(=O)[C@H](C)[C@@H](O[C@H]2C[C@@](C)(OC)[C@@H](O)[C@H](C)O2)[C@H](C)[C@@H](O[C@@H]2O[C@H](C)C[C@H](N(C)C)[C@H]2O)[C@](C)(O)C[C@@H](C)/C(=N\OCOCCOC)[C@H](C)[C@@H](O)[C@]1(C)O | microbial growth | MRSA | clinical isolate | MIC90 | 64 µg/mL |
| CN1CCN(CCCN2c3ccccc3Sc3ccc(Cl)cc32)CC1 | microbial killing, broth dilution | ATCC43300 | 18 h | MBC | 64 µg/mL |
| O=C(/C=C/C=C/c1ccccc1)c1ccccc1OCc1ccc(Cl)cc1 | microbial growth, well diffusion | MTCC96 | 1000 µg/mL, 18 h | inhibition zone | 7 mm |
| O=C(O)c1cn(C2CC2)c2cc(N3CCNCC3)c(F)cc2c1=O | microbial growth, well diffusion | MRSA | 20 µg/mL | inhibition zone | 3 mm |
| C=C[C@]1(C)C[C@@H](OC(=O)CS[C@@H]2C[C@H]3CC[C@@H](C2)N3C)[C@]2(C)[C@H](C)CC[C@]3(CCC(=O)[C@H]32)[C@@H](C)[C@@H]1O | microbial growth | MRSA | clinical isolate | MIC90 | 0.125 µg/mL |
| CCS(=O)(=O)Oc1ccc(C=NNC(=O)CSc2nc3c(C)cccc3c(=O)n2-c2ccccc2)cc1OC | microbial growth, well diffusion | MRSA | 20 µg/mL | inhibition zone | 3 mm |
| CN[C@H](CC(C)C)C(=O)N[C@H]1C(=O)N[C@@H](CC(N)=O)C(=O)N[C@H]2C(=O)N[C@H]3C(=O)N[C@H](C(=O)N[C@H](C(=O)O)c4cc(O)cc(O)c4-c4cc3ccc4O)[C@H](O)c3ccc(c(Cl)c3)Oc3cc2cc(c3O[C@@H]2O[C@H](CO)[C@@H](O)[C@H](O)[C@H]2O[C@H]2C[C@](C)(N)[C@H](O)[C@H](C)O2)Oc2ccc(cc2Cl)[C@H]1O | microbial growth | MSSA | clinical isolate | MIC90 | 1 µg/mL |
| CCCS(=O)(=O)Oc1ccc(C=NNC(=O)CSc2nc3c(C)cccc3c(=O)n2-c2ccccc2)cc1OC | microbial growth, well diffusion | MRSA | 20 µg/mL | inhibition zone | 4 mm |
| CC1(C)S[C@@H]2[C@H](NC(=O)[C@H](N)c3ccccc3)C(=O)N2[C@H]1C(=O)O | microbial growth | MRSA | clinical isolate | MIC90 | > 128 µg/mL |
| CCCS(=O)(=O)Oc1ccc(C=NNC(=O)CSc2nc3ccc(Cl)cc3c(=O)n2-c2ccccc2)cc1 | microbial growth, well diffusion | MRSA | 20 µg/mL | inhibition zone | 2 mm |
| CN(C)CCCN1c2ccccc2Sc2ccc(Cl)cc21 | microbial killing, broth dilution | ATCC43300 | 18 h | MBC | 64 µg/mL |
| Cc1cccc2c(=O)n(-c3ccccc3)c(SCC(=O)NN=Cc3ccc(OS(C)(=O)=O)cc3)nc12 | microbial growth, well diffusion | MRSA | 20 µg/mL | inhibition zone | 2 mm |
| O=C(O)c1cn(C2CC2)c2cc(N3CCNCC3)c(F)cc2c1=O | microbial growth, broth dilution | – | – | MIC90 | 3.13 µM |
